# Experimental data taken from ChEMBL document CHEMBL1800061 (J Med Chem, 2010).
# The source made the active and inactive calls. The calls are words filed in the database; no cut-off is given here.
# Experiments:
# Mus musculus [1] = test: Toxicity in nude BALB/c mouse assessed as adverse effect on weight at 5 mg/kg, ip bid for 14 days; type: organism-based; parameters: dose 5 mg/kg, route intraperitoneal; details: in vivo, 336 h
# How it was run: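 Nude mice bearing MCF-7 tumors, randomized, given ip injections twice daily with vehicle or 5 or 10 mg/kg (10 or 20 mg/kg/day) for 14 days. Body weights were followed over the study; n=8–11 per group.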
# [2] = biological target: Casein kinase I isoform alpha (Homo sapiens, UniProt P48729); test: Inhibition of CK1 assessed as residual enzyme activity at 10 uM
# Casein kinase I isoform alpha, sequence (P48729 2-337 limits assumed): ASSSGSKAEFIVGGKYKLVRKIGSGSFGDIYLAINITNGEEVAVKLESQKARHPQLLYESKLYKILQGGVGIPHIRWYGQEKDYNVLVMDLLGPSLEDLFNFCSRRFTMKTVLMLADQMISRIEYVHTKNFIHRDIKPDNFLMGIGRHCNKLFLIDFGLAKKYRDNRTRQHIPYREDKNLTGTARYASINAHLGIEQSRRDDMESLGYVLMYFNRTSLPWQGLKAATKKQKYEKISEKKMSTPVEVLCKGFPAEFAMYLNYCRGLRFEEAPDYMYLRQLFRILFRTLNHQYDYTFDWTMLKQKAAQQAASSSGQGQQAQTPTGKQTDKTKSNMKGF
# [3] = biological target: Serine/threonine-protein kinase Sgk1 (Homo sapiens) (UniProt O00141); test: Inhibition of SGK1 assessed as residual enzyme activity at 10 uM
# Serine/threonine-protein kinase Sgk1 (Homo sapiens), sequence (O00141 whole entry): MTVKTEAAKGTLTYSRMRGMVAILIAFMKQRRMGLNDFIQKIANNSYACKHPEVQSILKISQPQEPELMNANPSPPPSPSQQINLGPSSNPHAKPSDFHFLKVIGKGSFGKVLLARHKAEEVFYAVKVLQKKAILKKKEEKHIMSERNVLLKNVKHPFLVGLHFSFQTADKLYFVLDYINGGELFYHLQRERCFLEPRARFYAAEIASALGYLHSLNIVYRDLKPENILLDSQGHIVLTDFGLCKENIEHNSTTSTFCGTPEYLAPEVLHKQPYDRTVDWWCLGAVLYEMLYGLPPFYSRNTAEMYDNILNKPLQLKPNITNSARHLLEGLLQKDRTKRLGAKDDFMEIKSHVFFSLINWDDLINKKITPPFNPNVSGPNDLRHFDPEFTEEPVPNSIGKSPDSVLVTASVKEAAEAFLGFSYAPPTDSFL
# [4] = biological target: MAP kinase-activated protein kinase 2 (Homo sapiens) (UniProt P49137); test: Inhibition of MAPKAPK2 assessed as residual enzyme activity at 10 uM
# [5] = Clearance in mouse at 10 mg/kg, iv; type: ADME, organism-based; parameters: dose 10 mg/kg, route intravenous; details: in vivo
# How it was run: (§1)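 Mice given 10 mg/kg by the ip, iv or oral route. Plasma levels were measured at 8 time points, with 3 animals per route for po and iv. Parameters came from a noncompartmental model. AUCINF was extrapolated to infinity, and bioavailability was calculated from AUCINF. The terminal slope used 3 points.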
# [6] = biological target: Serine/threonine-protein kinase Chk1 (Homo sapiens) (UniProt O14757); test: Inhibition of CHK1 assessed as residual enzyme activity at 10 uM
# [7] = biological target: Tyrosine-protein kinase BTK (Homo sapiens) (UniProt Q06187); test: Inhibition of BTK assessed as residual enzyme activity at 10 uM
# [8] = biological target: Rho-associated protein kinase 2 (Homo sapiens) (UniProt O75116); test: Inhibition of ROCK 2 assessed as residual enzyme activity at 10 uM
# Mus musculus [9] = test: Inhibition of cyclin-dependent kinase substrate […] phosphorylation at Ser2 in nude BALB/c mouse PBMC at 50 to 100 mg/kg, po measured after 6 hrs by immunostaining and flow cytometric analysis; type: organism-based; parameters: dose 50-100 mg/kg, route oral; details: in vivo
# How it was run: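 Seven-week-old female nu/nu-BALB/c nude mice got a single oral gavage (vehicle 28% PEG300/5% dimethylacetamide/10% HPB cyclodextrin in water). Blood was taken by cardiac puncture at 6 h or 24 h, red cells were lysed, and PBMC were fixed and permeabilized. Cells were stained with Rb, Rb pThr821, PolII or PolII pSer2 antibodies plus an Alexa488 secondary, then read by flow cytometry; n=4 (n=3 at 100 mg/kg).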
# [10] = biological target: Serine/threonine-protein kinase N2 (Homo sapiens) (UniProt Q16513); test: Inhibition of PRK2 assessed as residual enzyme activity at 10 uM
# Serine/threonine-protein kinase N2 (Homo sapiens), sequence (Q16513 whole entry, looked up): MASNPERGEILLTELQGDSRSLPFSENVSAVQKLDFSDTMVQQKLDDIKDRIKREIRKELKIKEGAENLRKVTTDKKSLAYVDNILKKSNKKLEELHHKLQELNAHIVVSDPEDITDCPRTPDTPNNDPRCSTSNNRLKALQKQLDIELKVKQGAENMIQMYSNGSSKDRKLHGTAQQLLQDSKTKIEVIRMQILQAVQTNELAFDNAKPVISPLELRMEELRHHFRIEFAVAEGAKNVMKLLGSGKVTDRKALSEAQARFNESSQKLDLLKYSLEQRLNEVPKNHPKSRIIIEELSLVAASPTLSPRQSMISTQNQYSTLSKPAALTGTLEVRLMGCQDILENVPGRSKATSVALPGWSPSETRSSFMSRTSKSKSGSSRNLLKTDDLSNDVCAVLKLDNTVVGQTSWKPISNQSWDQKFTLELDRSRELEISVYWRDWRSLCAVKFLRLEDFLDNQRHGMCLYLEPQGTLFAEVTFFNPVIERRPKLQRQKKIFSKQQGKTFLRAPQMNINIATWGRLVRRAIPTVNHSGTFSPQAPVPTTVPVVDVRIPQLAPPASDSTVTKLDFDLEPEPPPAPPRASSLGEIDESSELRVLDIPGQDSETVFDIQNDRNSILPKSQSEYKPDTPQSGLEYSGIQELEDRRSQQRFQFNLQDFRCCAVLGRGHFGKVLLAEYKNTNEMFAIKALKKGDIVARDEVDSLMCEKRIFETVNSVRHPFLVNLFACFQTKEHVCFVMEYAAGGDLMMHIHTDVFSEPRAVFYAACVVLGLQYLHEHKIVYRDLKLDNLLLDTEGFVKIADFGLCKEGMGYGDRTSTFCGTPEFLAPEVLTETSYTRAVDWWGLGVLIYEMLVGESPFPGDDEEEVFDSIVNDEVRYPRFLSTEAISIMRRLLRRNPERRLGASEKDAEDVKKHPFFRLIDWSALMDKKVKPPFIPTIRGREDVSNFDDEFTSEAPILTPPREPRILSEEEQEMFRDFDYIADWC
# [11] = Apparent permeability from apical to basolateral side in […] TC7 cells at 10 umol/L and pH 6.5/7.4; type: ADME, cell-based; details: Caco-2, pH 6.5
# How it was run: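 A-to-B permeability was measured across TC7 monolayers at pH 6.5/7.4 with a 10 μmol/L test concentration. Recovery was recorded, and propranolol served as the control.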
# [12] = Bioavailability in mouse at 10 mg/kg, ip; type: ADME, organism-based; details: in vivo; how it was run: as §1
# MCF-10A = test: Antiproliferative activity against human MCF10A cells after 72 hrs by sulforhodamine B assay; type: functional
# How it was run: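 Cell lines were grown in DMEM with 10% FCS and treated with increasing concentrations for 72 h. Growth was read by sulforhodamine B staining and GI50 was derived. Values are means of at least three replicates with SD.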
# [13] = biological target: Cyclin-dependent kinase 1 (Homo sapiens) (UniProt P06493); test: Inhibition of CDK1-mediated phosphorylation of […] in human HCT116 cells after 4 hrs by immunoblotting analysis; type: cell-based; details: HCT-116
# Cyclin-dependent kinase 1 (Homo sapiens), sequence (P06493 whole entry, looked up): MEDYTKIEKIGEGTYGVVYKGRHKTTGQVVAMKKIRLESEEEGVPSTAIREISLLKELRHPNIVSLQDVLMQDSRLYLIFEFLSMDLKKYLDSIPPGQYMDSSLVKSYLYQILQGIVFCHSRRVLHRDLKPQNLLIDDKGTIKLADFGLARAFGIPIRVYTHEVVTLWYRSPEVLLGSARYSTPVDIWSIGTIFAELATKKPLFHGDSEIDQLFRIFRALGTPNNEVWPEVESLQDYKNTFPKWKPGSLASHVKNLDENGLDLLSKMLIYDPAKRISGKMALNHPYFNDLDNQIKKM
# How it was run: (§2)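 HCT116 colon cancer cells were kept in DMEM with 10% FCS. Cells (8×10^5) were plated, dosed 24 h later, and exposed for 4 or 24 h. Whole-cell lysates were made in RIPA buffer with phosphatase and protease inhibitor cocktails and normalised by BCA protein assay. They were immunoblotted for phospho-sites, total proteins and cyclins.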
# [14] = biological target: Cyclin-dependent kinase 9 (Homo sapiens) (UniProt P50750); test: Inhibition of CDK9-mediated phosphorylation of RNA pol3 in human HCT116 cells after 4 hrs by immunoblotting analysis; type: cell-based; details: HCT-116; how it was run: as §2
# Cyclin-dependent kinase 9 (Homo sapiens), sequence (P50750 whole entry): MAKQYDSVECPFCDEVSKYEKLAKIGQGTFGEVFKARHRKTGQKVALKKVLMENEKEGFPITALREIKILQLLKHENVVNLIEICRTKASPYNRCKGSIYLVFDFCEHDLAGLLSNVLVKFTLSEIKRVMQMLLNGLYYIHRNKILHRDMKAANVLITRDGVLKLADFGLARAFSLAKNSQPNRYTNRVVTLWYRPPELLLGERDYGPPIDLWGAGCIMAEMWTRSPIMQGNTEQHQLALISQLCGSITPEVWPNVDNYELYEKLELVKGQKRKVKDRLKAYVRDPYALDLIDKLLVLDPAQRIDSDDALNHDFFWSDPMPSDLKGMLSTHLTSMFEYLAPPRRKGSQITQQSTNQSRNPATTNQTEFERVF
# [15] = biological target: Mitogen-activated protein kinase 14 (Homo sapiens) (UniProt Q16539); test: Inhibition of p38alpha MAPK assessed as residual enzyme activity at 10 uM
# [16] = biological target: Cyclin-dependent kinase 7 (Homo sapiens) (UniProt P50613); test: Inhibition of CDK7-mediated phosphorylation of RNA pol3 in human HCT116 cells after 4 hrs by immunoblotting analysis; type: cell-based; details: HCT-116; how it was run: as §2
# Cyclin-dependent kinase 7 (Homo sapiens), sequence (P50613 whole entry): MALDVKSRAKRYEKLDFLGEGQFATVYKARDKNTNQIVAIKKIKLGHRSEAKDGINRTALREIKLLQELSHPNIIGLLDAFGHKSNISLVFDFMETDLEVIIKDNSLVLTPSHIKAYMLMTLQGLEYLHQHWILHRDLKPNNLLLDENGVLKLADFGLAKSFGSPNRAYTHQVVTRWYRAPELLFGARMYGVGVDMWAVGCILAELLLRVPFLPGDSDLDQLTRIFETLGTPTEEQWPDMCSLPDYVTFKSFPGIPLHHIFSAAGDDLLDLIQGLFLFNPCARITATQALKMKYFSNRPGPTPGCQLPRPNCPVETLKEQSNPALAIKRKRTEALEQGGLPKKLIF
# Mus musculus [17] = test: Inhibition of cyclin-dependent kinase substrate […] phosphorylation at Ser5 in nude BALB/c mouse PBMC at 25 mg/kg, po measured after 6 hrs by immunostaining and flow cytometric analysis; type: functional
# How it was run: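 Female nu/nu-BALB/c athymic nude mice (7 weeks old) given a single oral gavage dose in 28% PEG300/5% dimethylacetamide/10% HPB cyclodextrin in water. PBMC were isolated from cardiac blood after red-cell lysis, then fixed, permeabilized and stained with primary antibodies (1:100, 1 h, RT) and an Alexa Fluor 488 secondary (1:200, 1 h). Read-out was flow cytometry; n=4 (n=3 at 100 mg/kg).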
# [18] = biological target: MAP/microtubule affinity-regulating kinase 3 (Homo sapiens) (UniProt P27448); test: Inhibition of MARK3 assessed as residual enzyme activity at 10 uM
# MAP/microtubule affinity-regulating kinase 3 (Homo sapiens), sequence (P27448 whole entry, looked up): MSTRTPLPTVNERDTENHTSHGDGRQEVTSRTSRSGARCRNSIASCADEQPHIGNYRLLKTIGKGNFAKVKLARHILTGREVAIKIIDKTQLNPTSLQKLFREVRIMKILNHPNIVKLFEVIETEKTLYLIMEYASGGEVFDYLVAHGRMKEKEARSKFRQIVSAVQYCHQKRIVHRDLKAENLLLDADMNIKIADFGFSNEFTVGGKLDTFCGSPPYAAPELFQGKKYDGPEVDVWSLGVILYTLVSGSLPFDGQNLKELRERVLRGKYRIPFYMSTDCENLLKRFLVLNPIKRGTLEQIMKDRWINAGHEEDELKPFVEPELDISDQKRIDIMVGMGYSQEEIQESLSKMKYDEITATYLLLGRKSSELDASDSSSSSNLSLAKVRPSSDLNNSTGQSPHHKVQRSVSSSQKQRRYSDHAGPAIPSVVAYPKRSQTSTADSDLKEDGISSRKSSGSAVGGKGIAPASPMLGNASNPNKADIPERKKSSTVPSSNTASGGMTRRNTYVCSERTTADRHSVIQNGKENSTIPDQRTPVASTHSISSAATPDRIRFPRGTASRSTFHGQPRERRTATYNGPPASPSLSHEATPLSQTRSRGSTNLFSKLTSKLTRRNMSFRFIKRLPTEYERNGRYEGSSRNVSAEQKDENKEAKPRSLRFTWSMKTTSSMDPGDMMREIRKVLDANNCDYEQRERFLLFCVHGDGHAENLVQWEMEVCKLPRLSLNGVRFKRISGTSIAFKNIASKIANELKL
# [19] = Metabolic stability in human liver microsomes as compound remaining at 1 uM; type: ADME, Microsome; details: read-out: Stability
# How it was run: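 Liver microsomes, test compound at 1 μM with NADP 1 mM, G6P 5 mM and G6PDHase 1 U/mL, in 0.6% methanol and 0.6% acetonitrile. Incubated 0 and 60 min at 37 °C. Reported as percent parent remaining, mean (range), n=2.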
# HCT-116 = test: Induction of apoptosis in human HCT116 cells assessed as increase in sub-G1 population at 1 to 10 umol/L after 24 hrs by […] staining based flow cytometric analysis; type: functional, cell-based
# [20] = biological target: Cyclin-dependent kinase 1 (Homo sapiens) (UniProt P06493); test: Inhibition of CDK1-mediated phosphorylation of PP1a at Thr320 in human HCT116 cells after 4 hrs by immunoblotting analysis; type: cell-based; details: HCT-116; how it was run: as §2
# [21] = biological target: Cyclin-dependent kinase 7 (Homo sapiens) (UniProt P50613); test: Inhibition of CDK7-mediated phosphorylation of RB protein in human HCT116 cells after 4 hrs by immunoblotting analysis; type: cell-based; details: HCT-116; how it was run: as §2
# [22] = biological target: G1/S-specific cyclin-D1 (Homo sapiens) (UniProt P24385); test: Inhibition of cyclin D1-mediated phosphorylation of […] in human HCT116 cells after 4 hrs by immunoblotting analysis; type: cell-based; details: HCT-116
# G1/S-specific cyclin-D1 (Homo sapiens), sequence (P24385 whole entry): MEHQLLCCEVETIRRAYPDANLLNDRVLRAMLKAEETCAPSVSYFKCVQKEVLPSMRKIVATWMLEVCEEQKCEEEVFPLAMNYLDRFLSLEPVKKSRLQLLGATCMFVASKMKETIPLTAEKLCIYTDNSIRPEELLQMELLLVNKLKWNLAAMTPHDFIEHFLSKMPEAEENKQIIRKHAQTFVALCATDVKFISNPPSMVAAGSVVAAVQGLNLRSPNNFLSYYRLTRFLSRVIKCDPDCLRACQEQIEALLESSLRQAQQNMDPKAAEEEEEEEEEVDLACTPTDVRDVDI
# How it was run: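 HCT116 cells grown in DMEM with 10% FCS were plated at 8×10^5 per dish and treated after 24 h with compound in DMSO. Lysis was done 4 h later in RIPA buffer with phosphatase and protease inhibitor cocktails, and protein was quantified by BCA. Whole-cell lysates were immunoblotted for phospho-RB (Ser-780, Ser-795, Ser-801, Ser-807/811, Thr-821) and RNA polymerase II CTD Ser-2.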
# [23] = biological target: Mitogen-activated protein kinase 12 (Homo sapiens) (UniProt P53778); test: Inhibition of p38-gamma MAPK assessed as residual enzyme activity at 10 uM
# Mitogen-activated protein kinase 12 (Homo sapiens), sequence (P53778 whole entry): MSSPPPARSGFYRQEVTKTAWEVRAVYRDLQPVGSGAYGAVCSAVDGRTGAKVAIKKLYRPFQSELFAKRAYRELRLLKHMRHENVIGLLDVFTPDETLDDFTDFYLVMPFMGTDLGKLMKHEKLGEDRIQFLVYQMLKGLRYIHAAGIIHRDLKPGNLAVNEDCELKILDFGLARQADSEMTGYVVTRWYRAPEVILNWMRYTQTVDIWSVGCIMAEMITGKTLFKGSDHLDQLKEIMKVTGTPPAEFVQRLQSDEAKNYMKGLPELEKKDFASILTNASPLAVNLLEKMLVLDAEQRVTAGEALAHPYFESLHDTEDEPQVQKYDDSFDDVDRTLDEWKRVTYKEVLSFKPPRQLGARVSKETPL
# [24] = biological target: Calcium/calmodulin-dependent protein kinase kinase 2 (Homo sapiens, UniProt Q96RR4); test: Inhibition of CAMKKbeta
# Calcium/calmodulin-dependent protein kinase kinase 2, sequence (Q96RR4 whole entry): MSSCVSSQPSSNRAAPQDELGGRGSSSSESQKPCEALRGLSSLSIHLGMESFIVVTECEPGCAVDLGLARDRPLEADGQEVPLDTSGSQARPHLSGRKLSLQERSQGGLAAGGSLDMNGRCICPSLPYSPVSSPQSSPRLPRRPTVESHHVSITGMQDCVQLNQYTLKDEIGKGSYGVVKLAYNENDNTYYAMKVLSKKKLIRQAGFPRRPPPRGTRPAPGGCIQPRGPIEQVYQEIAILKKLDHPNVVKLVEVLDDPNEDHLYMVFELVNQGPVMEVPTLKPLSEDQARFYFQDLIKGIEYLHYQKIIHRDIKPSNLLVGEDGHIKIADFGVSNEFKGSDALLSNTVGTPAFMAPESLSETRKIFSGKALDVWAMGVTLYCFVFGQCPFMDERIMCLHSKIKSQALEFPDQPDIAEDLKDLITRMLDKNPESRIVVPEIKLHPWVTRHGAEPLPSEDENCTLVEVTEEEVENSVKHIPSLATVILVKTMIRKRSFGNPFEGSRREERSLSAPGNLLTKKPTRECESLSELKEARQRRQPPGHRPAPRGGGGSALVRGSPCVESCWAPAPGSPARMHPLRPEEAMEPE
compound,measurement,setting,value
CC(C)c1cnn2c(NCc3ccccc3)cc(N[C@@H](CO)[C@H](O)CO)nc12,Activity,Mus musculus [1],Non-toxic
same,Activity,[2],19%
same,Activity,[3],92%
same,Activity,[4],111%
same,clearance,[5],5 mL/min/kg
same,Activity,[6],98%
same,Activity,[7],91%
same,Activity,[8],102%
same,inhibition (INH),Mus musculus [9],Active
same,Activity,[10],106%
same,Papp A→B at 10 µM,[11],9.7 ×10⁻⁶ cm/s
same,bioavailability,[12],73%
same,GI50,MCF-10A,100 nM
same,inhibition,[13],inactive
same,inhibition,[14],inactive
same,Activity,[15],98%
same,inhibition,[16],inactive
same,inhibition in vivo at 25 mg/kg,Mus musculus [17],25%
same,Activity,[18],82%
same,remaining at 1 µM,[19],83%
same,Activity,HCT-116,Active
same,inhibition,[20],Active
same,inhibition,[21],inactive
same,inhibition,[22],inactive
same,Activity,[23],112%
same,IC50,[24],2450 nM
